Measurements from ChEMBL document CHEMBL1140926, “Novel indazole non-nucleoside reverse transcriptase inhibitors using molecular hybridization based on crystallographic overlays” (J Med Chem, 2009).

Tests used:
[1] = biological target: Human immunodeficiency virus type 1 reverse transcriptase (Human immunodeficiency virus 1, UniProt Q72547); assay: Inhibition of RNA-dependent DNA polymerase activity of wild type HIV1 reverse transcriptase
[2] = Metabolic stability in human hepatocytes assessed as half life; assay type: ADME, cell-based, Liver, Hepatocyte
[3] = Metabolic stability in human liver microsomes assessed as half life; assay type: ADME, Microsome
[4] = tested on: Human immunodeficiency virus 1; assay: Antiviral activity against HIV1 NL4-3 in HeLaP4 reporter cell assessed as virus replication by FluorAceTM beta-galactosidase reporter assay; assay type: functional, organism-based; conditions: Human immunodeficiency virus 1, NL4-3, HeLaP4
Method in brief: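 Antiviral IC50 reported as the geometric mean of at least three independent experiments, with standard deviation given.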

[5] = biological target: Human immunodeficiency virus type 1 reverse transcriptase (Human immunodeficiency virus 1, UniProt Q72547, K103N); assay: Inhibition of RNA-dependent DNA polymerase activity of HIV1 reverse transcriptase K103N mutant
[6] = Cytotoxicity against human HeLaP4 cells; assay type: cell-based
[7] = biological target: Human immunodeficiency virus type 1 reverse transcriptase (Human immunodeficiency virus 1, UniProt Q72547, Y181C); assay: Inhibition of RNA-dependent DNA polymerase activity of HIV1 reverse transcriptase Y181C mutant

Compound | IC50 [1] [nM] | half-life [2] [h] | half-life [3] [h] | IC50 [4] [nM] | IC50 [5] [nM] | CC50 [6] [nM] | IC50 [7] [nM]
CCc1n[nH]c2cccc(Oc3cc(C#N)cc(C#N)c3)c12 | 112 |  |  |  |  |  | 
CNCc1n[nH]c2cccc(Oc3cc(C#N)cc(C#N)c3)c12 | > 30000 |  |  |  |  |  | 
CCc1n[nH]c2ccc(F)c(Oc3cc(C#N)cc(C#N)c3)c12 | 25 | > 6 | > 2 | 4.6 | 183 | > 100000 | 32
Cc1n[nH]c2ccc(F)c(Oc3cc(C#N)cc(C#N)c3)c12 | 50 | > 6 | > 2 | 14 |  | > 100000 | 145
COCc1n[nH]c2cccc(Oc3cc(C#N)cc(C#N)c3)c12 | 1670 |  |  |  |  |  | 
Cc1n[nH]c2ccc(Cl)c(Oc3cc(C#N)cc(C#N)c3)c12 | 399 |  |  |  |  |  | 
Cc1n[nH]c2c(CO)ccc(Oc3cc(C#N)cc(C#N)c3)c12 | 71 | 0.183 | > 2 | 14 | 1270 | > 100000 | 
O=C1Nc2ccc(Cl)cc2[C@@](C#CC2CC2)(C(F)(F)F)O1 [EFAVIRENZ] |  |  |  | 0.4 |  |  | 
Cc1n[nH]c2cccc(Oc3cc(C#N)cc(C#N)c3)c12 | 332 |  |  |  |  |  | 
CC(C)c1nc(COC(N)=O)n(Cc2ccncc2)c1Sc1cc(Cl)cc(Cl)c1 [CAPRAVIRINE] |  |  | 0.125 | 0.5 |  |  | 
